Data as given in ChEMBL document CHEMBL3351316, “Scaffold hopping approach on the route to selective tankyrase inhibitors” (Eur J Med Chem, 2014).
The source made the active and inactive calls. No cut-off for these calls is given here.

Experiments:
[1] = biological target: T1, Protein mono-ADP-ribosyltransferase PARP11 (Homo sapiens) (UniProt Q9NR21); experiment: Inhibition of human recombinant PARP11 at 10 uM incubated for 1 hr using NAD+, biotinylated NAD+ and activated DNA by luminescence based assay
T1 sequence (whole entry): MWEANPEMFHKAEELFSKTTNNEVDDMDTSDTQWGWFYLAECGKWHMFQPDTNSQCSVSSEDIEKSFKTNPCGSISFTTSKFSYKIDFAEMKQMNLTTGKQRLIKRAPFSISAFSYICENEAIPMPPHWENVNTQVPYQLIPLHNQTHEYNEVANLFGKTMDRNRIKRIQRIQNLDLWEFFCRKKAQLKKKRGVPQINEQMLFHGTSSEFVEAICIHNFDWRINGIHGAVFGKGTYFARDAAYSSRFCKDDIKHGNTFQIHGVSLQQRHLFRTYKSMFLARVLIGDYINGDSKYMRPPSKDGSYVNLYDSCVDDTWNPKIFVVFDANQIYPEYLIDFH
Outline: (§1)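 Recombinant PARP enzyme reactions were run in duplicate for 1 h at rt on histone-coated plates in Tris·HCl pH 8.0 buffer with NAD+, biotinylated NAD+ and activated DNA. Detection used streptavidin-HRP for 30 min at rt, then a chemiluminescent developer. % inhibition = 100 − % activity, scaled between the no-compound (100%) and no-enzyme (0%) signals.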

[2] = biological target: Poly [ADP-ribose] polymerase 2 (Homo sapiens) (UniProt Q9UGN5); experiment: Inhibition of human recombinant PARP2 incubated for 1 hr using histone substrate at 10 uM by luminescence based assay; outline: as §1
Poly [ADP-ribose] polymerase 2 (Homo sapiens), sequence (Q9UGN5 whole entry): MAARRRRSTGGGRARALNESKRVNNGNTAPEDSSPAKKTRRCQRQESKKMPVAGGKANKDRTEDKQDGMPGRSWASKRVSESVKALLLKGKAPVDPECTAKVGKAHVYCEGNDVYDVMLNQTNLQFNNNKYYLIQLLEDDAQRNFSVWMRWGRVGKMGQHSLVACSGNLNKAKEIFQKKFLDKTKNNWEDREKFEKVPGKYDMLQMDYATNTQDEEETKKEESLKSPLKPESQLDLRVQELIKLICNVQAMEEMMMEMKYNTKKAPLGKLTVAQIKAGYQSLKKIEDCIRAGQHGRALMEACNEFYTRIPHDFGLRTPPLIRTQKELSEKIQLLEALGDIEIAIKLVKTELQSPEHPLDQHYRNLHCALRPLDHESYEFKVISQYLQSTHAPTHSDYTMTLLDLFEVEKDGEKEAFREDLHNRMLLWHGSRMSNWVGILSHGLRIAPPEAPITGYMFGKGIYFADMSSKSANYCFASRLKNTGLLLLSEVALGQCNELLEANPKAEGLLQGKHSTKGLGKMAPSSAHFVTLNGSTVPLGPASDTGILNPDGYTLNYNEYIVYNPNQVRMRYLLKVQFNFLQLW

[3] = biological target: T2, Poly [ADP-ribose] polymerase tankyrase-2 (Homo sapiens, UniProt Q9H2K2); experiment: Inhibition of GST-tagged human recombinant TNKS2 incubated for 1 hr using NAD+, biotinylated NAD+ and activated DNA by luminescence based assay
T2 sequence (Q9H2K2 whole entry): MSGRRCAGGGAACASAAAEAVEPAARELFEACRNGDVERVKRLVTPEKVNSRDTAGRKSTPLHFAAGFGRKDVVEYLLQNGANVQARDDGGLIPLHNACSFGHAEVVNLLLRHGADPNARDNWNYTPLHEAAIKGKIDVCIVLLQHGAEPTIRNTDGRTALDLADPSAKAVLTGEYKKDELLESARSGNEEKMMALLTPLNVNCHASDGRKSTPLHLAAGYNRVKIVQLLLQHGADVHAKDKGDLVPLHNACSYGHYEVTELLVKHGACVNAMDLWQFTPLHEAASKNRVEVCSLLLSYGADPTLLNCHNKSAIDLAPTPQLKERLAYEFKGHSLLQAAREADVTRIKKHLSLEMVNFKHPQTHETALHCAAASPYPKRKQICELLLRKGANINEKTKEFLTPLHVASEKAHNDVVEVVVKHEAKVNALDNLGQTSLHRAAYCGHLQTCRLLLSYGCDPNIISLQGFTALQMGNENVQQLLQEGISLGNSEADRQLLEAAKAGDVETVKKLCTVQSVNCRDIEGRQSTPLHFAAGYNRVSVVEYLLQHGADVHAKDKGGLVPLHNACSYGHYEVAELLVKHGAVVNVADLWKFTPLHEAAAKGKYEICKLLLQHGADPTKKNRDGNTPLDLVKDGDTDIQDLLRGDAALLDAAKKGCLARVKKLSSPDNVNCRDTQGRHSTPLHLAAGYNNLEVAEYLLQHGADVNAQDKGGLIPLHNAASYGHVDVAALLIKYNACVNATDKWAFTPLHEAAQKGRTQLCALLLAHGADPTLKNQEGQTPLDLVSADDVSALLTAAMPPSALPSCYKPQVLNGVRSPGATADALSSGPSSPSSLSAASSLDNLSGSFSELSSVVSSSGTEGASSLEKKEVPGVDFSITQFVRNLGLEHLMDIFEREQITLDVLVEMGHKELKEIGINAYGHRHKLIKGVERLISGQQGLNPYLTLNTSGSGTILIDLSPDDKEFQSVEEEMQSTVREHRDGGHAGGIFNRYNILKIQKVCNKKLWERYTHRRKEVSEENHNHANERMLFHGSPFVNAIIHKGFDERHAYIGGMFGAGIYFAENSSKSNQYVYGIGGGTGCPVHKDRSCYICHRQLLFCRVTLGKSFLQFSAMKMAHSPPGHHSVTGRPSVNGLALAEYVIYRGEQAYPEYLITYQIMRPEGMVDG

[4] = Lipophilicity, log D of the compound at pH 7.4; type: physicochemical; details: buffer
DLD-1 = experiment: Growth inhibition of human DLD1 cells at 1 uM to 10 uM; type: functional, cell-based
Outline: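 DLD-1 colorectal cancer cells seeded at 5 × 10^3 in a colony growth assay. Cells were dosed daily with 1, 5 or 10 μM compound in DMSO, with DMSO alone as the negative control. After 10 days cells were fixed in 10% methanol/acetic acid, stained with 1% crystal violet and quantified by image analysis. Mean ± SEM of at least three independent experiments.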

SMILES: CC(C)(C)c1ccc(-c2nc3c(sc4ccccc43)c(=O)[nH]2)cc1
- inhibition [1]: 10%
- inhibition [2]: 0%
- IC50 [3]: 28.6 nM
- logD [4]: 5.16
- growth inhibition (GI) (DLD-1): Active
